Source: PubChem BioAssay
CHOP inh: blocks CHOP induction under ER stress | CHO-K1 CHOP-promoter luciferase, tunicamycin-induced, 15-18 h | inhibition, % at 10 µM | 3.8% of 220,000 active | AID 2732;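 active = compounds that reduced the stress-induced luciferase reporter signal by more than about 70% of percent inhibition, limit read from the data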;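 also: 0% = tunicamycin plus vehicle and 100% = wells without tunicamycin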
CSC inhib: blocks cancer stem cells. cancer stem cell-like cells viability, luminescence. inhibition, % at 7.5 µM. 1.1% of 300,000 active. AID 2717; in the data active = inhibition above about 75%; tested in HMLE shEcad cells
Beta cell apopt: beta cell apoptosis inhibition. protection from apoptosis, % (test concentration not listed). AID 435005. INS-1E cytokine-induced death, ATP luminescence, 48 h; percent of positive-control rescue, neutral wells zero. 0.8% of 300,000 active;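 active = Every replicate reaches about 75%, or at least half do and their mean reaches it too, limit read from the data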;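 also: 0% = cytokine-treated negative control wells and 100% = positive control rescue; higher means more ATP so stronger rescue from cytokine killing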
PREPL inhibitor: inhibits the human prolyl oligopeptidase-like enzyme | Q4J6C6 | recombinant PREPL, fluorescence polarization activity-based probe | inhibition, % at 5.96 µM | 0.68% of 320,000 active;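 also: 0% = enzyme with DMSO and 100% = wells lacking enzyme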
Target sequence (Q4J6C6 whole entry, looked up): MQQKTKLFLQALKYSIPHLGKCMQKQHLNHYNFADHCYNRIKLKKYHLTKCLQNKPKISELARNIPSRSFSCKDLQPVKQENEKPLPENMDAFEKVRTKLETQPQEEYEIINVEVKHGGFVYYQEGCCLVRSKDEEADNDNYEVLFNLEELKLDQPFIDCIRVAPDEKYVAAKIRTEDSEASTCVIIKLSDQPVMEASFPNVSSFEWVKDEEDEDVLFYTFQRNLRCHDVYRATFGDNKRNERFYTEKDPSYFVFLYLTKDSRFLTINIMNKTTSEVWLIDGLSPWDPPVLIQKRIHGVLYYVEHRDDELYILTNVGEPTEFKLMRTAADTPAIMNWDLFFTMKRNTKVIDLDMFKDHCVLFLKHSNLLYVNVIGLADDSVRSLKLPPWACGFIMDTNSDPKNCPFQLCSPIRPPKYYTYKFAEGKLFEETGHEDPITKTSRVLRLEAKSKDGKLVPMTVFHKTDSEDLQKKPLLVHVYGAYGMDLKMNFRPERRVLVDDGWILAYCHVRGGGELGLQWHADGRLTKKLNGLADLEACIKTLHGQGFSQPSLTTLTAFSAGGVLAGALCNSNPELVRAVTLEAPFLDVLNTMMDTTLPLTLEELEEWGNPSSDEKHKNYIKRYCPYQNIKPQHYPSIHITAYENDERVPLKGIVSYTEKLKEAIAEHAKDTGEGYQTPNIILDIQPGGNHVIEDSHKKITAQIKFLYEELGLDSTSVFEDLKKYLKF
T cruzi inh: T. cruzi replication inhibition; T. cruzi beta-gal in NIH3T3, luminescence, 90 h; inhibition, % (test concentration not listed); AID 1885; 1.4% of 300,000 active;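 active = mean inhibition across valid replicates above about 55%, limit read from the data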;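 also: signal also drops with host cell toxicity which is not excluded here; 0% = plate median of DMSO wells and 100% = zero luminescence signal; higher percent means less beta-gal luminescence so fewer parasites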
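Assay system: NIH/3T3 host cells with β-galactosidase reporter T. cruzi; input: 5,000 host fibroblasts per well; compound: single 50 nL compound addition per well in DMSO; timing: ≥90 h infection period, 3 h prior cell attachment; measured by: GalScreen β-gal luminescence, detergent lysis, 60 min; evaluation: percent inhibition of parasite-derived β-gal signal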
GRIN3A LBD mod: modulates the human NR3A ligand-binding domain. NR3A LBD differential scanning fluorimetry, Tm shift; 0% = protein alone, 100% = glycine-bound protein. Tm shift relative to glycine control, % at 25 µM. 2.5% of 340,000 active. AID 1259313;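 active = melting temperature shift of at least 10% of the positive control shift, at one fixed dose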
PREPL inh cf: human PREPL inhibition, confirmation. shares compounds with PREPL inhibitor. recombinant PREPL, fluorescence polarization activity probe. inhibition, % at 5.96 µM. 67% of 2,000 active. AID 2803;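 also: 0% = protein with DMSO and 100% = wells lacking protein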
Starred values were filed as active, the others as inactive; / = no result given. An excerpt weighted towards active compounds, which were near 6.7% of everything screened. Rule as the data show it, unless noted: active = inhibition above about 43%; inactive = the rest.

SMILES	CHOP inh	CSC inhib	Beta cell apopt	PREPL inhibitor	T cruzi inh	GRIN3A LBD mod	PREPL inh cf
CCC(NC(=O)c1ccccc1NC(=O)c1ccccc1)C(=O)NNC(=O)c1cccnc1 (centres undefined)	5.6	-8.2	-5.7	3.9	7.1	-0.2	/
CCCCN1C(=N)N([C@@H](CCC)CN2CCC[C@H]2CN2C(N)=NC[C@H]2CC(C)C)C[C@H]1Cc1ccccc1	/	/	/	48.3*	/	-0.7	49.3*
O=C(Cc1ccc2c(c1)OCCO2)N1CCN(S(=O)(=O)c2cccc(C(F)(F)F)c2)CC1	0.6	8.6	-1.1	80.9*	-11.5	-6.0	5.4
O=C(CCNC(=O)c1ccc([N+](=O)[O-])cc1)NCc1ccco1	/	/	1.2	8.6	/	-0.2	/
O=C(c1ccc(Cl)cc1)C1CCCN(Cc2ccc(Oc3ncccn3)cc2)C1 (centres undefined)	17.6	14.1	4.2	25.3	47.6	0.0	/
Oc1ccccc1N1CCN(c2ccc3ccccc3n2)CC1	/	30.1	-4.3	54.2*	7.4	-4.1	42.5
Cc1ccn2c(=O)nc(SCC(=O)NCCc3ccccc3)nc2c1	/	-2.6	/	3.8	-13.0	4.3	/
COc1cccc(C2NC(c3cccc(OC)c3O)C(C)C(=O)C2C)c1O (centres undefined)	32.0	-2.6	-6.6	9.1	-22.9	0.7	/
Cc1ccc(NC(=O)c2ncn(CCCN3CCN(Cc4cccc5ccccc45)CC3)n2)cc1C	/	/	/	/	/	-10.8	/
C=C1c2cccc(O)c2C(=O)C2C(=O)[C@]3(O)C(=O)C(C(N)=O)C(=O)[C@@H](N(C)C)[C@@H]3[C@@H](O)[C@H]12 (some centres undefined)	/	/	/	61.7*	/	-8.0	2.2
Cc1ccc(NC(=O)CN2CCN(C(=O)c3ccco3)CC2)cc1S(=O)(=O)N(C)C	/	/	/	/	/	1.8	/
COCCCNc1c2c3c(cccc3[nH]c1=O)C(=O)c1ccccc1-2	22.1	52.6	1.2	112.0*	/	-359.8	112.6*
O=c1c(C/C=C/c2ccccc2)c(O)ccn1CCc1c[nH]c2ccccc12	28.2	4.5	2.4	-27.7	18.3	9.8	/
COc1cc(/C=C2\C(=N)N3N=C(S(C)(=O)=O)SC3=NC2=O)ccc1OC(=O)c1cccs1	/	-14.8	0.8	76.3*	-8.1	1.8	87.5*
O=C(N/N=C/c1ccc(Br)cc1)c1ccc(NC(=O)c2ccccc2)cc1	/	/	/	/	/	0.3	/
Cc1cc(NC(=O)C(C)Oc2ccccc2)no1 (centres undefined)	/	4.5	-4.8	12.9	-12.7	0.5	/
O=C1OC[C@@H]2CCCN2C(=O)[C@H](CC(=O)N(CCO)Cc2ccccc2)C/C=C\C[C@H]1Cc1ccc(F)cc1	/	4.0	-6.1	50.6*	/	0.3	39.3
CCCn1c(=N)n(CC(=O)C(C)(C)C)c2ccccc21	14.2	-2.9	4.1	1.2	6.7	0.9	/
O=C(Cc1ccccc1)Nc1nc2ccccc2s1	33.4	-1.2	-1.0	-8.1	-17.9	-3.1	/
COc1cc(O)c(C(CC(=O)N2CCN(c3ccccc3)CC2)c2ccc(N(C)C)cc2)c(OC)c1 (centres undefined)	5.8	1.3	1.1	54.4*	2.8	-2.4	48.0*
COc1ccccc1CCNC(=O)c1ccc(NC(=O)CC2SC(N3CCCCC3)=NC2=O)cc1 (centres undefined)	/	1.9	1.5	7.8	/	-0.2	/
O=C(Cc1ccc(Cl)cc1)Nc1ccc(N2CCN(C(=O)c3ccco3)CC2)c(Cl)c1	33.6	41.7	2.2	53.6*	40.5	-0.6	47.4*
NCCCC[C@@H]1NC(=O)c2cc([N+](=O)[O-])cc(I)c2SC[C@@H](C(N)=O)NC(=O)[C@H](Cc2ccc(O)cc2)NC1=O	8.6	-4.6	1.9	54.4*	12.2	-6.2	48.6*
Nc1nonc1-n1nnc(C(=O)N/N=C/c2ccccn2)c1CNc1ccccc1	/	1.8	-5.1	-3.1	-8.7	-7.2	/
O=C1c2c(O)ccc(O)c2C(=O)c2c(NCCNCCO)ccc(NCCNCCO)c21	33.0	97.0*	66.8	101.5*	/	-1.0	98.2*
